A selection: hits, their analogues and other compounds. The true share with any hit is near 3.2%.
NR2E3 ag-1: NR2E3 agonists in two-hybrid cells, primary screen, cell-based, luminescence, CHO-S, Gal4-NCOR/VP16-NR2E3. Photoreceptor-specific nuclear receptor (Homo sapiens), Q9Y5X4. luciferase. inhibition of corepressor binding, % at 3.98 µM. hit rate 0.35% among 360,000. AID 602229, 2012;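 active = inhibition above the mean of all tested compounds plus 3 SD, cut at about 70% in these data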;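 also: 0% = DMSO with NR2E3 transfected cells and 100% = cells lacking NR2E3 construct; higher means lower luciferase signal from less NR2E3 corepressor binding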
Target sequence (Q9Y5X4 whole entry, looked up, the tested form may be a part): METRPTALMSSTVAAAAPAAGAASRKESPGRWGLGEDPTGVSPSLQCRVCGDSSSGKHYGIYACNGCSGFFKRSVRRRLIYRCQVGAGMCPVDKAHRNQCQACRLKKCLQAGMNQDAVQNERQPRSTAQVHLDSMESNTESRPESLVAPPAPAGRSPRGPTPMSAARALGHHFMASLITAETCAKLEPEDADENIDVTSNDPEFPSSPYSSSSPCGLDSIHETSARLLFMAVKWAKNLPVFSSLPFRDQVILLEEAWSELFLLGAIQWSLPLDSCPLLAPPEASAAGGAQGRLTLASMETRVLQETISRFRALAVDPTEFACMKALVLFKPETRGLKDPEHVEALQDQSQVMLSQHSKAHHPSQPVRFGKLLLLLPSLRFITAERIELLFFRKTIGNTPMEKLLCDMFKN
NR2E3 ag-2: inhibitors of NR2E3-RetCOR corepressor binding, primary screen, NR2E3 agonist project, biochemical, TR-FRET, GST-NR2E3, biotin-RetCOR; AID 2300, 2010; inhibition of corepressor binding, % at 4.78 µM; hit rate 0.12% among 320,000; 1536-well;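 active = percent inhibition above the cutoff of mean plus 3 SD of all tested compounds, set per screening campaign, cut at about 20% in these data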;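 also: 0% = DMSO wells and 100% = biotin wells as full block of FRET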
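Material: NR2E3–RetCOR corepressor complex / Incubation: Compound–protein incubation for 5 h at 4 °C / Dosing: compound at 4.8 µM, single dose / Detection: time-resolved FRET / Benchmarks: high control biotin, low control 0.6% DMSO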
DAX1 inh-1: DAX1 (NR0B1) inhibitors on StAR promoter, primary screen, cell-based, luminescence, SF-1 (NR5A1), full-length DAX-1; HEK293T StAR-luciferase reporter, SF-1/DAX-1 repression relief; inhibition, % at 6.8 µM; hit rate 1.1% among 370,000;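 active = inhibition above the mean over all tested compounds plus 3 SD, cut at about 3.6% in these data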;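 also: 0% = DAX-1 cells with DMSO and 100% = cells lacking DAX-1 with DMSO; higher inhibition means more luminescence from relief of DAX-1 repression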
JMJD2C inh: inhibitors of GASC-1 histone demethylase, primary screen, biochemical, fluorescence, DELFIA europium; AID 2099, 2009; hit rate 0.069% among 330,000; inhibition, % at 2.35 µM; GST-JMJD2C(1-420) H3K9me3 demethylation; Lysine-specific demethylase 4C (Homo sapiens), Q9H3R0;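 active = more than half of a compound's replicate wells show inhibition beyond 50%, single wells judged on their own value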;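 also: signal counts dimethyl H3K9 product captured on neutravidin plate; 0% = median of DMSO wells and 100% = 0.3 times that DMSO median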
SMARCA2 act: SMARCA2 (BRM) function activators, primary screen, cell-based, luminescence, high throughput | MG213 cells, MMTV-luciferase reporter, dexamethasone, overnight | activation, % at 9.1 µM | hit rate 1% among 370,000; in the data active = activation above about 7.8%;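 also: 0% = vehicle wells and 100% = reference activator wells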
DAX1 inh-2: DAX1 (NR0B1) inhibitors, primary screen, cell-based, HEK293, Gal4-DAX1, luciferase luminescence. Nuclear receptor subfamily 0 group B member 1 (Homo sapiens), P51843. HEK293 Gal4-DAX1 luciferase reporter. inhibition, % at 6.75 µM. hit rate 0.99% among 340,000. AID 504766, 2011;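 active = inhibition above the mean over all tested compounds plus 3 SD, cut at about 4.2% in these data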;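 also: 0% = DAX1-transfected cells with DMSO and 100% = empty-vector control cells with DMSO; inhibition shows as a rise in luminescence from relieved DAX1 repression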
Target sequence (P51843 207-470 limits assumed): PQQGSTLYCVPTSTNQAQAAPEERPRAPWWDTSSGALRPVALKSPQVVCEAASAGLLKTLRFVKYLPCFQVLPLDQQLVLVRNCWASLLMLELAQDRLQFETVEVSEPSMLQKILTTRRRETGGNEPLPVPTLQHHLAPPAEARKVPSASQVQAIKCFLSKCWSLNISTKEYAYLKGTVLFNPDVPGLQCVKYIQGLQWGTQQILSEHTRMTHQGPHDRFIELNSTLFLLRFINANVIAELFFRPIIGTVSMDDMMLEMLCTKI
An asterisk follows results filed as active; x = not tested or not shown.

SMILES	NR2E3 ag-1	NR2E3 ag-2	DAX1 inh-1	JMJD2C inh	SMARCA2 act	DAX1 inh-2
O=C(COC(=O)c1ccccc1NS(=O)(=O)c1cccs1)NC1CCCCC1	23.1	1.1	-0.1	15.3	-3.8	-1.0
COc1ccc(NC(=O)C[C@H]2C(=O)N(C3CCCCC3)C[C@@H]2C)cc1	-11.1	x	-0.4	x	-3.6	0.7
O=C(Nc1ccc2c(c1)OCCO2)c1cnc2n(c1=O)CCS2	-112.8	0.4	3.7*	3.8	3.1	1.5
CCN1CCCC1CNS(=O)(=O)c1ccc(F)c(Cl)c1 (stereo not drawn)	-18.8	4.2	0.1	-1.6	-0.7	4.4*
N#Cc1c(-c2cccs2)cc(-c2cccnc2)nc1N	-0.8	0.9	-1.2	1.9	-0.2	0.0
O=C(/C=C/Nc1ccccc1Oc1ccccc1)c1ccco1	-1.7	2.4	1.5	4.1	7.9*	-0.3
CCN(C)C(=O)CNc1nnnn1-c1ccccc1	x	x	-0.9	x	-0.6	x
CCOC(=O)CC(=O)CSc1nc2ccc(C)cc2cc1C#N	-127.8	6.5	3.8*	-2.4	8.8*	6.7*
O=C(NC1CCCCC1)c1ccc2c(c1)S(=O)(=O)c1ccccc1C2=O	0.0	-0.1	0.1	-1.8	1.2	5.0*
Cc1ccc(C)c(NC(=O)c2cnn3ccccc23)c1	-17.1	4.7	-1.4	-0.8	0.9	-0.3
CCN(C[C@H]1N[C@@](Cc2ccccc2)(C(=O)OC)[C@H]2C(=O)N(Cc3ccccc3)C(=O)[C@@H]12)C(=O)C1CCCCC1	-14.8	x	4.2*	x	-4.7	1.1
COc1ccc(C(=O)NCCn2ccc3ccccc32)cc1	-144.8	-1.5	-0.2	8.6	1.9	2.0
Nn1c(Nc2ccccc2)nc2ccccc21	-112.6	2.7	0.9	2.6	4.3	4.4*
Cc1ccc(NC(=O)C(=O)NCC2CCCO2)cc1C (stereo not drawn)	-104.0	-1.0	2.7	-10.5	6.2	5.8*
COP(=O)(OC)c1nc(-c2cccc3ccccc23)oc1NCc1ccccc1	3.9	0.6	0.0	-3.5	-2.8	4.6*
C=CCn1c(C)cc(C(=O)CSc2nnc(C3CC3)n2C2CC2)c1C	-9.0	1.1	4.2*	8.5	-0.7	0.3
CC(=O)Nc1ccc(S(=O)(=O)NC(C)C(=O)OCC(=O)Nc2ccc(F)cc2Cl)cc1 (stereo not drawn)	-10.8	x	0.7	x	1.5	1.3
CCCCCCCCNC(=O)C1CSCCS(=O)(=O)N1Cc1ccc(F)cc1 (stereo not drawn)	x	x	-0.2	x	-3.7	x
O=C(N/N=C/c1cccnc1)c1cccc(F)c1	-63.6	-0.2	1.0	1.7	3.5	4.9*
O=C(CSc1nnc(COc2ccc(Cl)cc2)n1Cc1ccco1)Nc1cccc2ccccc12	x	x	-1.9	x	-4.4	x
O=C(CCc1ccccc1-c1ccccc1CCNC(=O)c1ccc(F)c(F)c1)NCc1ccccc1	x	x	-0.3	x	-1.9	x
O=C(OCCN1CCN(C2CN(Cc3cn(Cc4cccc(F)c4)nn3)S(=O)(=O)C2)CC1)c1cc2ccccc2o1 (stereo not drawn)	x	x	-0.4	x	2.9	x
Cc1cc(C)c(S(=O)(=O)Nc2ccccn2)c(C)c1	-10.8	-1.1	0.4	-4.8	-0.8	4.3*
FC(F)(F)c1cnc(COc2cc(Cl)cc(Cl)c2)c(Cl)c1	-1.4	1.1	0.1	4.5	-2.4	5.8*
COc1ccc(NC(=O)c2ccc(-c3ccccc3C(F)(F)F)o2)cc1	-6.8	0.5	-0.2	-3.4	7.9*	2.8
SMILES	NR2E3 ag-1	NR2E3 ag-2	DAX1 inh-1	JMJD2C inh	SMARCA2 act	DAX1 inh-2
C=CCn1c(NCc2ccccc2)nc2ccccc21	-17.3	-0.8	0.2	147.5	0.0	7.1*
CCCC#Cc1ccc2c(c1)COc1c3ccccc3nn1-2	-108.2	-1.3	4.1*	1.2	5.2	5.5*
CCC(C)c1ccc(C(C)NC(=S)NCc2ccc(F)cc2)cc1 (stereo not drawn)	40.0	-1.5	-0.6	9.4	-1.7	-0.8
CCOc1ccc(OCCN2CCCCC2)cc1	-2.9	-1.7	0.1	7.1	0.4	-1.2
COC(=O)c1cc(-c2ccc3ccccc3c2)c(=O)n2c1CCC2	x	x	-1.7	x	-0.8	x
CCCCC(=O)N/C(N)=N/c1nc2ccccc2o1	-181.6	2.0	1.3	-24.4	3.0	16.1*
COc1ccc(CNC(=O)c2cc(C)nn2-c2ccccc2)cc1	-44.7	1.8	0.1	4.6	0.7	6.7*
CCOc1cc(CCNC(=O)c2cc3ccsc3n2C)ccc1OC	x	x	-1.0	x	0.5	x
O=C(O)CCCC(=O)Nc1ccc(Oc2ncnc3cc(Cl)ccc23)nc1	-1.4	1.7	0.1	-0.1	-1.4	5.9*
O=C1N=C(N2CCOCC2)S/C1=C\c1ccc(-c2ccccc2Cl)o1	-8.5	-2.5	-0.6	22.3	1.2	0.1
O=C(Nc1nnc(C2CC2)s1)c1cccnc1Oc1ccc(Cl)cc1	18.7	3.5	-0.7	-3.5	-3.3	0.3
COc1cccc(C(C[N+](=O)[O-])c2c(C)[nH]n(-c3ccccc3)c2=O)c1 (stereo not drawn)	-8.4	10.3	-0.2	68.9*	-1.2	0.2
O=C1N(CCCO)CCC12CCC(c1ccccc1)CC2 (stereo not drawn)	x	x	0.0	x	-1.5	x
CCc1ccc2oc(-c3cccc(N)c3)nc2c1	-112.3	3.2	4.3*	10.0	-1.8	-0.8
Nc1nc2ccccc2cc1-c1cccs1	-75.6	-4.4	1.2	13.6	3.8	5.4*
O=C(C1=C(O)C(=O)N(CCN2CCOCC2)C1c1ccco1)c1cc2ccccc2o1 (stereo not drawn)	-10.0	14.0	-0.2	9.6	-3.9	0.0
O=C1CC(=O)C(n2cncn2)C(c2ccc(Cl)cc2)C1 (stereo not drawn)	-15.8	-6.9	-0.8	4.3	-5.6	5.8*
Cc1c(C(=O)N2CCc3ccccc32)oc2c1C(=O)CC(C)(C)C2	-138.2	x	4.0*	x	5.3	2.5
O=C(Nc1ccccc1Cl)c1csc(-c2cccnc2)n1	-84.9	-0.8	0.0	1.0	0.7	5.0*
Cc1ccc(C(=O)Nc2nccc(C)n2)cc1	-1.4	3.6	0.2	2.7	0.3	4.8*
Cc1ccc(Cn2cc(COC(=O)N3CCOCC3)nn2)cc1	x	x	-0.4	x	-1.2	x
COC(=O)c1c(-c2ccccc2)csc1NC1=NS(=O)(=O)c2ccccc21	-119.2	1.1	3.8*	1.9	4.5	1.9
COc1cccc(NC(=O)COC(=O)c2c(F)cccc2Cl)c1	-1.7	-2.5	0.6	-0.4	4.7	4.4*
CCOC(=O)C1CCCN(C(=O)c2ccc3c(=O)n(Cc4ccccc4OC)c(=S)[nH]c3c2)C1 (stereo not drawn)	-25.2	-1.7	-1.1	-24.3	2.4	0.5
COc1ccc(C(=O)NC(=S)NNC(=O)c2cnccn2)cc1OC	-24.9	-2.8	0.0	8.2	-2.1	4.9*
CCN(CC)C(=O)CSc1nc2cccnc2n1-c1ccccc1OC	-0.3	0.2	-0.3	7.1	-3.0	-1.3
COC(=O)[C@]12C[C@H](CC(=O)NCc3ccc(C)o3)C(=O)N(Cc3ccc4c(c3)OCO4)C1=C[C@H](C(C)C)O[C@@H]2C1CC1	x	x	-1.7	x	-5.0	x
Cc1[nH]c2ccccc2c1/C=N/NC(=O)c1cccc(F)c1	-42.6	-1.2	1.4	0.6	2.1	7.8*

High-throughput results (PubChem BioAssay)
